Efflux pump inh: blocks antifungal efflux pumps in multiplex yeast assay; S. cerevisiae Candida pump triplex, Nile Red efflux; inhibition, % at 10 µM; 330,000 compounds, 0.44% hits; AID 485275;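 active = plate passing quality check with inhibition over a set limit, or well fluorescence over plate mean plus 4 SD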;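 also: Nile Red retained in pooled yeast measured as flow cytometry median fluorescence; higher means more Nile Red kept so more efflux inhibition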
Neddyl block: blocks human cullin neddylation. TR-FRET cullin neddylation, biochemical. AID 651699. 360,000 compounds, 0.58% hits. inhibition, % at 25 µM; in the data active = inhibition above about 36%
Arrestin-AP2 inh: blocks beta-arrestin peptide binding to AP2 adaptin; FITC-arrestin peptide / GST-AP2 beads, flow cytometry; AP2 beta2 appendage carries R879A mutation; inhibition, % at 10 µM; 340,000 compounds, 0.31% hits; AID 504490;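 active = inhibition above a set limit, near 3 SD of compounds lacking own fluorescence, cut at about 54% in these data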
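System: GST-AP2 R879A glutathione beads. Medium: PBS with 0.05% Tween 20 and 0.1% BSA. Also added: FITC-arrestin peptide, 50 nM. Incubation: 12 min plus 1 h, RT. Measured by: high-throughput flow cytometry of beads, ex 488, em 535 nm. Evaluation: percent drop in bead-associated FITC signal.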
Pemphigus Ab inh: human desmoglein-3 autoantibody binding inhibition; binding (percent of control), % at 10 µM; DSG3-coupled beads, scFv-anti-DSG3-GFP binding, flow cytometry; stronger effect = lower value; 310,000 compounds, 0.48% hits;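 active = binding more than 3 SD below its plate's average and above zero; inconclusive = below that plate limit but binding exactly zero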;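 also: hits lower antibody fragment binding to DSG3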
Target sequence (P32926 whole entry, looked up, the tested form may be a part): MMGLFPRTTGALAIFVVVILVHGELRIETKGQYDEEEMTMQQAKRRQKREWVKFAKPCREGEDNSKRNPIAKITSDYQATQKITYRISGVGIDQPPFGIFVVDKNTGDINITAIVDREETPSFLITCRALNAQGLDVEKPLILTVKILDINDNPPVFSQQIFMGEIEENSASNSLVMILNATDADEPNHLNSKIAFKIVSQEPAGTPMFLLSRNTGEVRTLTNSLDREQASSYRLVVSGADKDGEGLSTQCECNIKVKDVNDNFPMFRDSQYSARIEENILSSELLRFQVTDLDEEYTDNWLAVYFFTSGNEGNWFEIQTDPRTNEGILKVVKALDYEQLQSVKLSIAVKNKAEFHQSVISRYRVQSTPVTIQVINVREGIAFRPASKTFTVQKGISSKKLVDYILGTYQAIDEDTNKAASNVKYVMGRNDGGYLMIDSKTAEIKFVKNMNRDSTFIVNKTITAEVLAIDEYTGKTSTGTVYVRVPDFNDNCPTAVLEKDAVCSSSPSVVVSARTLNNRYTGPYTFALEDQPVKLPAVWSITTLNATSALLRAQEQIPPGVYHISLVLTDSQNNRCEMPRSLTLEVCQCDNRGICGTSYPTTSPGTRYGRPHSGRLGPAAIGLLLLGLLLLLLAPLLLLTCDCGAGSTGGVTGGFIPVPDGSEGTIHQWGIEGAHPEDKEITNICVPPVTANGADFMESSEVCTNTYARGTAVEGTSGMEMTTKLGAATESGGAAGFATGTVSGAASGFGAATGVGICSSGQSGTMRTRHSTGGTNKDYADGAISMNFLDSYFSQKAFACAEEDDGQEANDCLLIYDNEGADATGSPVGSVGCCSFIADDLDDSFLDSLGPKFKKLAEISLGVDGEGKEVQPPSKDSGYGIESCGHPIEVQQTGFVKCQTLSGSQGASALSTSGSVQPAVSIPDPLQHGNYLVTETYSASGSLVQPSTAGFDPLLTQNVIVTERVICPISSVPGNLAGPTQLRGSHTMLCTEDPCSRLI
Of the large screens only hits and unclear results are named; the others gave an inactive call. Compounds with a hit are over-represented: about 1.7% of the library has one in this group of screens.

O=[N+]([O-])c1ccc(NCCNc2ccc([N+](=O)[O-])cc2)cc1	Pemphigus Ab inh -6.8 (no result: Efflux pump inh)
CCNC(=O)N(CC)C[C@H]1N[C@@](C)(C(=O)OC)[C@H]2C(=O)N(Cc3ccccc3)C(=O)[C@@H]12	none
O=C(Nc1ccc(Oc2ccccc2)cc1)c1ccc(Cn2c(=O)[nH]c3ccsc3c2=O)cc1	Pemphigus Ab inh 51
CN(c1ccc(F)cc1)S(=O)(=O)c1ccc(Cl)c(C(=O)NCC2CCCO2)c1 (centres undefined)	none (no result: Efflux pump inh)
O=C(Nc1nc(-c2ccccc2)c(C(=O)c2ccccc2)s1)c1ccc(S(=O)(=O)N2CCCC2)cc1	Pemphigus Ab inh -1.0
COc1ccc(NC(=O)CCn2c(=S)[nH]c3ccccc3c2=O)cc1OC	Pemphigus Ab inh 63
CC1OC(c2ccccc2)OC2COC(c3ccccc3)OC12 (centres undefined)	Pemphigus Ab inh -6.5 (no result: Efflux pump inh)
C=C(C)C(=O)Nc1cccc(C2=NOC3(C2)C[C@@H](C(N)=O)N(C(=O)/C=C/C=C/C)C3)c1 (some centres undefined)	Pemphigus Ab inh 90
N#Cc1cnn2ccc(-c3cc(N4CCOCC4)ccc3[N+](=O)[O-])nc12	none
O=C1N=c2ccccc2=C1c1sc(Nc2ccc(O)cc2)nc1O	Pemphigus Ab inh -15 (no result: Efflux pump inh)
CCCc1c(C(=O)N/N=C(\C)c2ccc(O)cc2)nnn1-c1nonc1N	none
O=C(NCCN1C(=O)S/C(=C\c2ccc(Cl)c(Cl)c2)C1=O)c1cnccn1	Pemphigus Ab inh 88
O=C(CCNS(=O)(=O)c1ccccc1C(F)(F)F)NCCCSc1ccccc1	none
Cc1cc(C)c2c3c(sc2n1)C(c1cccc(F)c1)C(C#N)=C(N)O3 (centres undefined)	Neddyl block 53
COc1ccc(NC(=O)c2ccc3c(c2)C(=O)N(Cc2cccnc2)C3=O)cc1	Pemphigus Ab inh 70
CC(C)Cc1nnc(NC(=O)CCC(=O)NC2CCCc3ccccc32)s1 (centres undefined)	none
CCOC(=O)N1CCC2(O)CCCCC2C1c1ccc(F)cc1 (centres undefined)	Pemphigus Ab inh 86
O=C(O)c1ccc(-c2ccc(/C=N/Nc3ccc([N+](=O)[O-])cc3)o2)cc1	Pemphigus Ab inh 6.2
CC(C)S(=O)(=O)c1csc(C(=O)Nc2ccc(F)cc2)c1N	none (no result: Pemphigus Ab inh)
O=C(Nc1ccc(Cl)c(Cl)c1)Nc1ccon1	Efflux pump inh 6.5
COc1ccc(CCNC(=O)C2CCCN(S(=O)(=O)c3ccc(F)cc3)C2)cc1OC (centres undefined)	none
CC(C)(C)C(O)C(Cc1ccccc1Cl)n1cncn1 (centres undefined)	none
CCc1ccc(NC(=O)c2c(C(=O)Nc3ccccc3)sc3nc(C)cc(=O)n23)cc1	none
O=C(O)/C=C/c1cn(-c2ccccc2)nc1-c1cccc([N+](=O)[O-])c1	none
COc1ccc(-n2c(-c3ccc(Cl)cc3)c[n+]3c2CCc2ccccc2-3)cc1	none
O=c1c2cc(C(F)(F)F)ccc2sn1-c1ccccc1	Pemphigus Ab inh 68.1 (no result: Efflux pump inh, Arrestin-AP2 inh)
CC(C)S(=O)(=O)C1=NSC2=NC(=O)/C(=C\c3ccc(-c4ccccc4)o3)C(=N)N21	Neddyl block 41
Nc1cc(-c2ccccc2)nn1S(=O)(=O)c1ccc(F)cc1	none
O=S(=O)(Cc1ccccc1)N1CCc2ccccc21	Efflux pump inh 2.7 (no result: Neddyl block, Arrestin-AP2 inh, Pemphigus Ab inh)
Cc1ccc(-c2cc(C(=O)NCc3ccc4c(c3)OCO4)[nH]n2)c(O)c1C	none
COc1cccc(CN(C(=O)Cc2c[nH]c3ccccc23)C(C(=O)NC2CCCCC2)c2cccs2)c1 (centres undefined)	none
O=C(Nc1nc(-c2ccccc2)c(-c2ccccc2)s1)c1ccc(S(=O)(=O)N2CCCC2)cc1	Pemphigus Ab inh 82
CN1OC[C@@H]2CN(C(=O)C(C)(C)C)[C@H](c3ccc(-c4cc5ccccc5o4)cc3)C[C@@H]21	Pemphigus Ab inh 60.9 (no result: Efflux pump inh, Arrestin-AP2 inh)
Cc1ccc(C(=O)c2coc3cc([N+](=O)[O-])c(O)c([N+](=O)[O-])c23)cc1	Pemphigus Ab inh 20
Cc1sc2nc(SCC(=O)N3CCOCC3)[nH]c(=O)c2c1-c1ccccc1	none
O=C(Cc1ccccc1)Nc1c2c(nn1-c1cccc(Cl)c1)CS(=O)(=O)C2	Pemphigus Ab inh 86.1
Cc1ccc(N(C)S(=O)(=O)c2cccc(C(=O)NNC(=O)c3ccncc3)c2)cc1	none (no result: Pemphigus Ab inh)
O=C1C2C3C=CC(C4CC34)C2C(=O)N1CCCCN1CCN(c2ccc(F)cc2)CC1 (centres undefined)	none (no result: Pemphigus Ab inh)
CC(C)COc1ccc(C(=O)N2C(=O)c3ccc(N)cc3C2=O)cc1	Pemphigus Ab inh 39
Cc1cc(Cl)ccc1N(CC(=O)N=Nc1c(O)[nH]c2ccccc12)S(C)(=O)=O	none
COc1ccc(CC(N)c2csc(NC(=O)c3cc(C(C)(C)C)oc3C)n2)cc1 (centres undefined)	none (no result: Efflux pump inh, Arrestin-AP2 inh, Pemphigus Ab inh)
CCn1c(C)nc2cc(C(=O)N/N=C/c3cccc(OC)c3O)ccc21	none
CC(=O)Nc1ccc(NC(=O)c2cc(-c3ccccc3)nc3ccccc23)cc1	none
O=C1c2ccccc2C(=O)N1CCCN1C(=O)c2ccccc2C1=O	Pemphigus Ab inh -1.0 (no result: Efflux pump inh)
COC(=O)[C@@]12C[C@@H](CC(=O)NCCc3ccccc3OC)C(=O)N(Cc3ccco3)C1=CCC(C)(C)C2	none (no result: Efflux pump inh, Arrestin-AP2 inh, Pemphigus Ab inh)
CC1CCc2cc(F)cc3c(O)c(C(=O)NCCN(C)C)c(=O)n1c23 (centres undefined)	none
O=C(O)c1cc(-c2cccnc2)nc2ccc(Br)cc12	none
CC(OC(=O)CCCNC(=O)c1ccc(Cl)cc1)C(=O)N(C)Cc1ccccc1 (centres undefined)	none
COc1ccccc1N1CCN(S(=O)(=O)c2ccc(-n3cnnn3)cc2)CC1	none
O=S(=O)(c1cccc2cccc(Cl)c12)N1CCCC1	none (no result: Pemphigus Ab inh)
COc1ccc2cc3cc(C(=O)NCc4ccc5c(c4)OCO5)oc3nc2c1	none (not shown: Neddyl block)
O=C(NC(=S)Nc1ccccc1)c1ccc(-c2ccccc2)cc1	none
Fc1ccc(Nc2nc(NCc3ccco3)c3ccccc3n2)cc1	Neddyl block 43.4
CCC(C)N(C)C(=O)c1cc2ccccc2c(-c2ccccc2Cl)n1 (centres undefined)	Pemphigus Ab inh 20
COc1ccc(C(=O)NNC(=O)c2ccc3ccccc3c2)cc1	none (no result: Efflux pump inh)
CCn1c(C)nc2cc(C(=O)N/N=C/c3ccc(O)c(O)c3O)ccc21	Pemphigus Ab inh 2.7 (no result: Efflux pump inh)
CCCCC[C@H]1CN(Cc2ccccc2)C(=O)[C@@H]1CC(=O)NCc1ccccc1	none
O=C(Cn1nc(Cl)nc1Cl)c1ccc(F)cc1	none
N#C/C(=C\c1ccc(O)c([N+](=O)[O-])c1)c1nc2ccccc2s1	none (no result: Efflux pump inh)
COc1ccc(CCCc2nnc(SCC(=O)Nc3cccc(C)c3)o2)cc1	none
COC(=O)CSc1nc(Cc2ccccc2)nc2ccccc12	none
COc1cc2nc(Nc3ccc(C)c(Cl)c3)nc(N)c2cc1OC	Neddyl block 48
Cc1ccc(S(=O)(=O)N2CCN(c3ccc(C(F)(F)F)cc3[N+](=O)[O-])CC2)cc1	Pemphigus Ab inh 67
Cc1ccc(NC(=O)c2c3c(nc4ccccc24)CCC3)cc1S(=O)(=O)N(C)C	Pemphigus Ab inh 45
O=C(O)c1ccc(-c2ccc(-c3ccccc3)cc2)s1	Neddyl block 51
Nc1cc(-c2ccc(Br)cc2)nn1S(=O)(=O)c1ccccc1	Pemphigus Ab inh 62

Compound activity as filed in PubChem BioAssay.
